What was measured:
[1] = target: T1, Amine oxidase [flavin-containing] B (Homo sapiens, UniProt P27338); experiment: Inhibition of recombinant human MAO-B using kynuramine as substrate by fluorescence spectrophotometry
T1 sequence (P27338 whole entry): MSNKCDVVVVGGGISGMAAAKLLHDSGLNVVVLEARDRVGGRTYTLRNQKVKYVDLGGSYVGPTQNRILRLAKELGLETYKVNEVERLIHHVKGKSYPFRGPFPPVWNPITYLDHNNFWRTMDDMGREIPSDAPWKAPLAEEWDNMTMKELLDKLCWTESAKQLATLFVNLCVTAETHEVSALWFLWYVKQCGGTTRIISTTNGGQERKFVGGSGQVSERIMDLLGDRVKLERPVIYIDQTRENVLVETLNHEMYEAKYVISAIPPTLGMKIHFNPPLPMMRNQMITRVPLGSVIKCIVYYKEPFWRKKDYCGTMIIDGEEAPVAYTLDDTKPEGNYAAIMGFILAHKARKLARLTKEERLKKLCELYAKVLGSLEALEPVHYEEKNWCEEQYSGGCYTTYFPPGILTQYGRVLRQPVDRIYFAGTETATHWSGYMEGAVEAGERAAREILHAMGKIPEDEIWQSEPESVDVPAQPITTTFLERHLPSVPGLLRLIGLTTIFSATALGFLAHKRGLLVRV

[2] = target: T2, Amine oxidase [flavin-containing] A (Homo sapiens, UniProt P21397); experiment: Inhibition of recombinant human MAO-A using kynuramine as substrate by fluorescence spectrophotometry
T2 sequence (P21397 whole entry): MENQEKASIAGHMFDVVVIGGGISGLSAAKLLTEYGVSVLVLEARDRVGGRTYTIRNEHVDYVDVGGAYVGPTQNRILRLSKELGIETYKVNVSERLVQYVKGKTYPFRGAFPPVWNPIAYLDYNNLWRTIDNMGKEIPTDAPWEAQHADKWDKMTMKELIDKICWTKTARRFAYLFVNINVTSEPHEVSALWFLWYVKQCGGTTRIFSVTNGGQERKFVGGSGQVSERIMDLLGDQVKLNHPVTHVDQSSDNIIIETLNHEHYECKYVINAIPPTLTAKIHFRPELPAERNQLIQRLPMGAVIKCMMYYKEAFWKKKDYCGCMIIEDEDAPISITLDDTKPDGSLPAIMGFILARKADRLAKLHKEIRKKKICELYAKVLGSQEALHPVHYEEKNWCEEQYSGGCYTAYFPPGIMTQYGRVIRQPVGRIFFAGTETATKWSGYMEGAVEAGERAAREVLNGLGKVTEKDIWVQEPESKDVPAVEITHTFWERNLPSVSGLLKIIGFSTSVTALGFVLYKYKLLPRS

Homo sapiens = species on record: Homo sapiens; experiment: Selectivity index, ratio of IC50 for recombinant human MAO-A to IC50 for recombinant human MAO-B
Method in brief: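 Ratio of IC50 for MAO-A to IC50 for MAO-B. Each IC50 is the mean of triplicate fluorometric kynuramine-oxidation determinations on the recombinant human enzymes.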

[3] = target: T1, Amine oxidase [flavin-containing] B; experiment: Reversible inhibition of recombinant human MAO-B assessed as residual activity pre-incubated at 4 times IC50 for 15 mins followed by dialysis for 24 hrs and subsequent kynuramine addition measured after 20 mins by fluorescence spectrophotometric analysis relative to untreated control
Method in brief: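 Recombinant MAO-B is preincubated with inhibitor for 15 min at 37 °C, then dialysed for 24 h at 4 °C. It is then diluted two-fold by adding kynuramine (50 final) and incubated 20 min at 37 °C. 4-Hydroxyquinoline is read fluorometrically. Residual activity is compared with an inhibitor-free dialysed control; triplicates, mean ± SD. (R)-Deprenyl is run the same way.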

[4] = target: T1, Amine oxidase [flavin-containing] B; experiment: Reversible inhibition of recombinant human MAO-B assessed as residual activity pre-incubated at 4 times IC50 for 15 mins followed by kynuramine addition measured after 20 mins by fluorescence spectrophotometric analysis relative to untreated control
Method in brief: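 Recombinant MAO-B is preincubated with inhibitor for 15 min at 37 °C without dialysis. It is then diluted two-fold by adding kynuramine (50 final) and incubated 20 min at 37 °C. 4-Hydroxyquinoline is measured fluorometrically. Residual rate is compared with control; triplicates, mean ± SD.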

O=[N+]([O-])/C=C/c1cccc(OCc2ccc(F)cc2)c1
IC50 [1]: 0.039 µM | IC50 [2]: 6.46 µM | Ratio IC50 (Homo sapiens): 166 | Activity [3]: 38% | Activity [4]: 37%

O=[N+]([O-])/C=C/c1cccc(OCc2ccc(C(F)(F)F)cc2)c1
IC50 [1]: 0.106 µM | IC50 [2]: 6.6 µM | Ratio IC50 (Homo sapiens): 62

Cc1ccc(COc2cccc(/C=C/[N+](=O)[O-])c2)cc1
IC50 [1]: 0.192 µM | IC50 [2]: 9.36 µM | Ratio IC50 (Homo sapiens): 49

O=[N+]([O-])/C=C/c1cccc(OCc2cccc(F)c2)c1
IC50 [1]: 0.103 µM | IC50 [2]: 4.2 µM | Ratio IC50 (Homo sapiens): 41

O=[N+]([O-])/C=C/c1cccc(OCc2ccc(Cl)cc2)c1
IC50 [1]: 0.144 µM | IC50 [2]: 7.59 µM | Ratio IC50 (Homo sapiens): 53

O=[N+]([O-])/C=C/c1cccc(OCc2cccc(C(F)(F)F)c2)c1
IC50 [1]: 0.273 µM | IC50 [2]: 8.78 µM | Ratio IC50 (Homo sapiens): 32

O=[N+]([O-])/C=C/c1cccc(OCc2ccc(Br)cc2)c1
IC50 [1]: > 100 µM | IC50 [2]: > 100 µM

O=[N+]([O-])/C=C/c1cccc(OCc2cccc(Cl)c2)c1
IC50 [1]: 0.105 µM | IC50 [2]: 3.52 µM | Ratio IC50 (Homo sapiens): 34

O=[N+]([O-])/C=C/c1cccc(OCc2ccccc2)c1
IC50 [1]: 0.085 µM | IC50 [2]: 3.65 µM | Ratio IC50 (Homo sapiens): 43

Cc1cccc(COc2cccc(/C=C/[N+](=O)[O-])c2)c1
IC50 [1]: 0.565 µM | IC50 [2]: 11.8 µM | Ratio IC50 (Homo sapiens): 21

O=[N+]([O-])/C=C/c1cccc(OCc2cccc(Br)c2)c1
IC50 [1]: 0.262 µM | IC50 [2]: 6.63 µM | Ratio IC50 (Homo sapiens): 25
